Usually Kd stands for the equilibrium constant for the complex coming apart.

Data on three molecules can be found in BindingDB's records for doi:10.1039/c1md00059d (Centre National De La Recherche Scientifique, 2011).

SMILES strings stand for the structures.

The experiment concerns the target T1, Vitamin D3 receptor A (Danio rerio, UniProt Q9PTN2).
T1 sequence (Q9PTN2 whole entry): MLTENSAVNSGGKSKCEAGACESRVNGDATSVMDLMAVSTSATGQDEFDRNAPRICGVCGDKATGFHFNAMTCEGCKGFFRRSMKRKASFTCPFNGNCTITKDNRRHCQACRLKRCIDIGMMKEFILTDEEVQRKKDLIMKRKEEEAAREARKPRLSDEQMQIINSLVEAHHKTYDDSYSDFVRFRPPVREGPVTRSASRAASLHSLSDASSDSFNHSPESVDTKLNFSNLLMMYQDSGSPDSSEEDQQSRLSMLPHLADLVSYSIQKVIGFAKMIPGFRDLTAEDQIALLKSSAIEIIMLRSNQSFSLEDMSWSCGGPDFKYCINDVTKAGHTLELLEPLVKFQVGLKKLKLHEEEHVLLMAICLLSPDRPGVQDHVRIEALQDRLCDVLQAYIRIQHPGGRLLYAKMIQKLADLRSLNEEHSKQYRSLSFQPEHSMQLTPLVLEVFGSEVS
The experiment is described as follows: Agonist activity at zebrafish VDR LBD assessed as binding affinity to TAMRA-labeled SRC-1 peptide by fluorescence anisotropy assay. The method in brief: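 Titrations were run in the presence of ligand, and peptide recruitment was monitored by fluorescence anisotropy to derive kd.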
On the technique in general: In fluorescence polarisation assays a small probe gives low polarisation when free and higher when bound to something large.

In the case of `C=C1/C(=C\C=C2/CCC[C@]3(C)[C@@H](C(CCCC(C)(C)O)CCCC(C)(C)O)CC[C@@H]23)C[C@H](O)C[C@H]1O`, the “Kd” value was 3300 nM.

Consider `[2H]C([2H])([2H])C(O)(CCC[C@@H](CC#CC(O)(C(F)(F)F)C(F)(F)F)[C@H]1CC[C@H]2/C(=C/C=C3C[C@H](O)C[C@@H](O)C3)CCC[C@]12C)C([2H])([2H])[2H]`, for which the “Kd” value was 1800 nM.

As to `[2H]C([2H])([2H])C(O)(CCC[C@H](CC#CC(O)(C(F)(F)F)C(F)(F)F)[C@H]1CC[C@H]2/C(=C/C=C3C[C@H](O)C[C@@H](O)C3)CCC[C@]12C)C([2H])([2H])[2H]`, the “Kd” value was determined as 1800 nM.
